Experimental data taken from ChEMBL document CHEMBL4382206, “Inhibition of adherence of the yeast Candida albicans to buccal epithelial cells by synthetic aromatic glycoconjugates” (Eur J Med Chem, 2018).
Active and inactive are the calls of the source. The rule behind the calls is not given here.

Assays:
Candida albicans [1] = assay: Antimicrobial activity against Candida albicans assessed as inhibition of fungal adherence to BEC by measuring change in adhesion at 10 mg/ml treated with fungus for 90 mins followed by compound washout and cell line addition by crystal violet staining based microscopic analysis relative to control; format: functional; design: scale not given: the % may be the effect or the level left
Outline: (§1)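 Stationary-phase C. albicans, grown overnight in YEPD at 30°C and 200 rpm, was washed and suspended in PBS at 1 x 10^8/mL. Yeast was preincubated 90 min with compound, washed twice, and mixed 50:1 with donor buccal cells (5 x 10^5/ml) at 30°C, 200 rpm, for 90 min. Samples were filtered through 30 µm pores, stained with crystal violet, and yeast counted on 200 BECs; n=3, mean ± SEM.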

Candida albicans [2] = assay: Antimicrobial activity against Candida albicans assessed as inhibition of fungal adherence to BEC by measuring adhesion at 0.1 mg/ml after 90 mins by crystal violet staining based microscopic analysis relative to control; format: functional; details: 1.5 h
Outline: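 Competition format: yeast (1 x 10^8/mL PBS) and exfoliated human buccal cells (50:1 ratio) were co-incubated with compound for 90 min at 30°C, 200 rpm. BECs were trapped on a 30 µm polycarbonate membrane, washed twice with PBS, heat-fixed and crystal violet-stained. Adherent yeast were counted microscopically on 200 random BECs; three independent occasions, mean ± SEM.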

Candida albicans [3] = assay: Growth inhibition of Candida albicans at 0.02 to 10 mg/ml; format: organism-based
Candida albicans [4] = assay: Antimicrobial activity against Candida albicans assessed as inhibition of fungal adherence to BEC at 0.1 mg/ml incubated with fungal/BEC mixture for 90 mins by crystal violet staining based microscopic analysis relative to untreated control; format: functional; details: 1.5 h
Candida albicans [5] = assay: Antimicrobial activity against Candida albicans assessed as inhibition of fungal adherence to BEC at 0.1 mg/ml incubated with fungal/BEC mixture for 90 mins by crystal violet staining based microscopic analysis relative to PBS treated control; format: functional; details: 1.5 h
Candida albicans [6] = assay: Antimicrobial activity against Candida albicans assessed as inhibition of fungal adherence to BEC at 0.1 mg/ml treated with fungus for 90 mins followed by compound washout and cell line addition by crystal violet staining based microscopic analysis; format: functional, organism-based; outline: as §1
[7] = Drug uptake in Candida albicans cell membrane by confocal microscopic analysis; format: ADME, cell-based
Outline: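 For confocal imaging, C. albicans cells were co-incubated with the fluorescein-labelled galactoside, with untreated cells and FITC-treated cells as controls. Excitation was at 488 nm and emission was collected at 500–600 nm.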

Row | Structure (SMILES) | Activity (Candida albicans [1]) [%] | growth inhibition (GI) (Candida albicans [3]) | other results
1 | CCC(=O)Nc1cc(C(=O)NCc2cn([C@H]3O[C@H](CO)[C@@H](O)[C@H](O)[C@@H]3O)nn2)cc(C(=O)NCc2cn([C@H]3O[C@H](CO)[C@@H](O)[C@H](O)[C@@H]3O)nn2)c1 | 3 |  | 
2 | CCC(=O)Nc1cccc(C(=O)NCc2cn([C@@H]3O[C@H](CO)[C@H](O)[C@H](O)[C@H]3O)nn2)c1 | -14.5 |  | 
3 | CCC(=O)Nc1cc(C(=O)NCc2cn([C@@H]3O[C@H](CO)[C@H](O[C@@H]4O[C@H](CO)[C@H](O)[C@H](O)[C@H]4O)[C@H](O)[C@H]3O)nn2)cc(C(=O)NCc2cn([C@@H]3O[C@H](CO)[C@H](O[C@@H]4O[C@H](CO)[C@H](O)[C@H](O)[C@H]4O)[C@H](O)[C@H]3O)nn2)c1 | 6.5 |  | 
4 | CCC(=O)Nc1cc(C(=O)NCc2cn([C@@H]3O[C@H](CO)[C@H](O)[C@H](O)[C@H]3O)nn2)cc(C(=O)NCc2cn([C@@H]3O[C@H](CO)[C@H](O)[C@H](O)[C@H]3O)nn2)c1 | -80 | Non-Toxic | inhibition at 100 µg/mL (Candida albicans [2]): 65%; inhibition at 100 µg/mL (Candida albicans [4]): 56%; inhibition at 100 µg/mL (Candida albicans [5]): 31%; inhibition (Candida albicans [6]): Active
5 | O=C(NCc1cn([C@@H]2O[C@H](CO)[C@H](O)[C@H](O)[C@H]2O)nn1)c1cc(C(=O)NCc2cn([C@@H]3O[C@H](CO)[C@H](O)[C@H](O)[C@H]3O)nn2)cc(C(=O)NCc2cn([C@@H]3O[C@H](CO)[C@H](O)[C@H](O)[C@H]3O)nn2)c1 | -45 | Non-Toxic | 
6 | O=C(NCc1cn([C@@H]2O[C@H](CO)[C@H](O)[C@H](O)[C@H]2O)nn1)c1cc(NC(=S)Nc2ccc3c(c2)C(=O)OC32c3ccc(O)cc3Oc3cc(O)ccc32)cc(C(=O)NCc2cn([C@@H]3O[C@H](CO)[C@H](O)[C@H](O)[C@H]3O)nn2)c1 |  |  | Drug uptake [7]: Active
7 | CCC(=O)Nc1cc(C(=O)NCc2cn([C@@H]3O[C@H](CO)[C@H](O)[C@H](O)[C@H]3O)nn2)cc(C(=O)NCc2cn([C@@H]3O[C@H](CO)[C@@H](O)[C@H](O)[C@@H]3O)nn2)c1 | -24 |  | 
8 | CCC(=O)Nc1cccc(C(=O)NCc2cn(CCO[C@@H]3O[C@H](CO)[C@H](O)[C@H](O)[C@H]3O)nn2)c1 | -7.5 |  | 
9 | O=C(NCc1cn(CCO[C@@H]2O[C@H](CO)[C@H](O)[C@H](O)[C@H]2O)nn1)c1cc(C(=O)NCc2cn(CCO[C@@H]3O[C@H](CO)[C@H](O)[C@H](O)[C@H]3O)nn2)cc(C(=O)NCc2cn(CCO[C@@H]3O[C@H](CO)[C@H](O)[C@H](O)[C@H]3O)nn2)c1 | -42 | Non-Toxic | 
10 | C[C@@H]1O[C@H](n2cc(CNC(=O)c3cc(C(=O)NCc4cn([C@H]5O[C@@H](C)[C@@H](O)[C@@H](O)[C@@H]5O)nn4)cc(C(=O)NCc4cn([C@H]5O[C@@H](C)[C@@H](O)[C@@H](O)[C@@H]5O)nn4)c3)nn2)[C@@H](O)[C@H](O)[C@@H]1O | -30 | Non-Toxic | 
11 | CCC(=O)Nc1cc(C(=O)NCc2cn(CCO[C@@H]3O[C@H](CO)[C@H](O)[C@H](O)[C@H]3O)nn2)cc(C(=O)NCc2cn(CCO[C@@H]3O[C@H](CO)[C@H](O)[C@H](O)[C@H]3O)nn2)c1 | -35 | Non-Toxic | 
12 | CCC(=O)Nc1cc(C(=O)NCc2cn([C@H]3O[C@H](CO)[C@@H](O)[C@H](O)[C@H]3NC(C)=O)nn2)cc(C(=O)NCc2cn([C@H]3O[C@H](CO)[C@@H](O)[C@H](O)[C@H]3NC(C)=O)nn2)c1 | -45 |  | 
13 | CCC(=O)Nc1cc(C(=O)NCc2cn([C@H]3O[C@@H](C)[C@@H](O)[C@@H](O)[C@@H]3O)nn2)cc(C(=O)NCc2cn([C@H]3O[C@@H](C)[C@@H](O)[C@@H](O)[C@@H]3O)nn2)c1 | -8 | Non-Toxic | 
14 | CC[C@H](C)C[C@H](C)CCCCCCCCC(=O)N[C@H]1C[C@@H](O)[C@@H](NCCN)NC(=O)[C@@H]2[C@@H](O)CCN2C(=O)[C@H]([C@H](O)CCN)NC(=O)[C@H]([C@H](O)[C@@H](O)c2ccc(O)cc2)NC(=O)[C@@H]2C[C@@H](O)CN2C(=O)[C@H]([C@@H](C)O)NC1=O [CASPOFUNGIN] |  | Non-Toxic | 
15 | CCC(=O)Nc1cc(C(=O)N[C@@H]2O[C@H](CO)[C@H](O)[C@H](O)[C@H]2O)cc(C(=O)N[C@@H]2O[C@H](CO)[C@H](O)[C@H](O)[C@H]2O)c1 | -26 |  | 
16 | CCC(=O)Nc1cccc(C(=O)NCc2cn([C@H]3O[C@@H](C)[C@@H](O)[C@@H](O)[C@@H]3O)nn2)c1 | -2 |  | 
